# ADAM10 inh = ADAM10 inhibition, QFRET primary screen. recombinant ADAM10, EDANS/DABCYL FRET peptide cleavage, 3 h. O14672. actives 0.62% (n = 370,000). AID 720582. inhibition, % at 7 µM;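 active means inhibition above a per-campaign cutoff equal to the mean of compounds falling between control-based bounds plus 3 SD, cut at about 20% in these data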
# ADAM17 inh = ADAM17 inhibition, QFRET primary screen; P78536; recombinant ADAM17, EDANS/DABCYL FRET peptide cleavage; inhibition, % at 6.95 µM; actives 0.83% (n = 370,000);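 active means inhibition above the mean of compounds lying between control limits plus 3 SD, set per campaign, cut at about 8.5% in these data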
# KLK7 zymogen act = proKLK7 (human) activation, primary screen. purified proKLK7, EDANS-DABCYL substrate fluorescence; 100% is mature enzyme control, 0% vehicle. activation, % at 7 µM. actives 0.9% (n = 370,000);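 active means activation above the mean of all tested compounds plus 3 SD, computed per campaign excluding outliers beyond control limits, cut at about 13% in these data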
# Target sequence (P49862 whole entry, looked up): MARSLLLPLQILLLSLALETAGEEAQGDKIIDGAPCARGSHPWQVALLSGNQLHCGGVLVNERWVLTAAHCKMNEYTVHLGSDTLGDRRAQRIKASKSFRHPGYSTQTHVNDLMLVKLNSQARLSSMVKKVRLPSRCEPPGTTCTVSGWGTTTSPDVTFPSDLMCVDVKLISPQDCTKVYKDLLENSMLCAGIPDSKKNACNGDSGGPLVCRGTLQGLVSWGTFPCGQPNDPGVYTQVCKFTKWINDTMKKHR
# NR2E3 ag-1 = agonists of human nuclear receptor NR2E3 | GST-NR2E3/biotin-RetCOR TR-FRET, 1536-well | inhibition of corepressor binding, % at 4.78 µM | actives 0.12% (n = 320,000);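 active means percent inhibition above the cutoff of mean plus 3 SD of all tested compounds, set per screening campaign, cut at about 20% in these data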
# Target sequence (Q9Y5X4 whole entry, looked up): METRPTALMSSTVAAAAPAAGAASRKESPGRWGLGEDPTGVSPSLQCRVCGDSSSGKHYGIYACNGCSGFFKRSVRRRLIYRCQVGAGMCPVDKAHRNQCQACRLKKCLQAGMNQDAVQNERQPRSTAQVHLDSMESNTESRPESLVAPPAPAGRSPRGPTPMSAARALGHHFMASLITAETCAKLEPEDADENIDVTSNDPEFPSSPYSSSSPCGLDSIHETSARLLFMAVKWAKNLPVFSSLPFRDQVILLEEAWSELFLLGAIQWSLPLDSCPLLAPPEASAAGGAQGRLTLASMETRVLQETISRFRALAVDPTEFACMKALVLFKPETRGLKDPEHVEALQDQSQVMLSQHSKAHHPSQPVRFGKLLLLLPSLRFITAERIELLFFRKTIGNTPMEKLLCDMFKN
#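 Test system: GST-NR2E3 and biotin-RetCOR proteins | Quantity: 1.35 nM GST-tagged NR2E3 final | Medium: Tris pH 7.5 | Also added: 7 nM biotin-RetCOR | Dosing: Compound at 4.8 µM, single dose | Timing: 5 h at 4 °C | Detection: Time-resolved FRET | Read-out basis: Percent inhibition | Benchmarks: Biotin wells as high control, 0.6% DMSO wells as low control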
# NR2E3 ag-2 = agonists of human NR2E3 nuclear receptor | Q9Y5X4 | AID 602229 | CHO-S Gal4-NCOR/VP16-NR2E3 two-hybrid, luciferase | inhibition of corepressor binding, % at 3.98 µM | actives 0.35% (n = 360,000);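 active means inhibition above the mean of all tested compounds plus 3 SD, cut at about 70% in these data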;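 further: higher means lower luciferase signal from less NR2E3 corepressor binding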
# JMJD2C inh = blocks human GASC-1 demethylase activity | GST-JMJD2C(1-420) H3K9me3 demethylation, DELFIA europium | AID 2099 | actives 0.069% (n = 330,000) | inhibition, % at 2.35 µM | Q9H3R0;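 active means more than half of a compound's replicate wells show inhibition beyond 50%, single wells judged on their own value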;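 further: signal counts dimethyl H3K9 product captured on neutravidin plate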
# ADAM10 confirm = confirmation of inhibitors of human ADAM10 | ADAM10 QFRET peptide cleavage, EDANS fluorescence | inhibition, % at 6.95 µM | actives 1% (n = 2,100) | shares compounds with ADAM10 inh | AID 743208;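 active means inhibition above about 20% chosen separately for each screening run, limit read from the data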
# ADAM17 ctr = inhibits human ADAM17 in ADAM10 exosite counter-screen. shares compounds with ADAM10 inh. ADAM17 QFRET peptide cleavage, EDANS fluorescence. inhibition, % at 6.95 µM. actives 0.5% (n = 2,100). AID 743214;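 active means mean triplicate inhibition above the solvent-only control wells' mean plus 3 SD, cut at about 12% in these data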
# ADAM10 ctr = counter-screen for ADAM17 exosite inhibitors: inhibitors of human ADAM10; recombinant ADAM10, EDANS/DABCYL FRET peptide cleavage, 3 h; shares compounds with ADAM17 inh; AID 743256; inhibition, % at 6.95 µM; actives 47% (n = 2,900);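 active means mean inhibition over the triplicate runs exceeds the activity threshold set in the earlier primary screen, cut at about 20% in these data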
# ADAM17 confirm = human ADAM17 inhibition, confirmation; shares compounds with ADAM17 inh; recombinant ADAM17, EDANS/DABCYL QFRET peptide cleavage; inhibition, % at 6.95 µM; actives 65% (n = 2,900); AID 743257;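 active means mean inhibition across replicates above the hit cutoff set in the primary screen, cut at about 8.5% in these data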
# A number is an active result; - = inactive; . = not tested or not shown. This is a sample that favours compounds with a hit; in the whole collection about 2.5% have one here.
SMILES,ADAM10 inh,ADAM17 inh,KLK7 zymogen act,NR2E3 ag-1,NR2E3 ag-2,JMJD2C inh,ADAM10 confirm,ADAM17 ctr,ADAM10 ctr,ADAM17 confirm
CN(C)c1ccc(NS(=O)(=O)c2ccc(Cl)cc2)cc1,33.8,13.0,-,-,-,-,-,-,-,-
O=S1(=O)C=CCN1Cc1cn(Cc2ccc(F)cc2)nn1,-,-,-,.,.,.,.,.,.,.
O=S(=O)(NC1c2cccc3cccc(c23)C1Sc1ncccn1)c1ccc(Cl)cc1 (stereo not drawn),24.6,9.7,-,-,-,-,-,-,27.5,13.8
CCCCNC(=O)C1(C)CCN1Cc1ccc(C#N)cc1 (stereo not drawn),-,-,-,.,-,.,.,.,.,.
CC1(C(=O)NCc2ccccc2Br)CCN1Cc1csc2ccccc12 (stereo not drawn),-,-,-,.,-,.,.,.,.,.
O=C(Oc1ccc(OC(=O)c2ccco2)c(S(=O)(=O)c2ccc(Cl)cc2)c1)c1ccco1,26.4,8.8,-,-,-,-,-,-,-,9.7
Cc1ccc(-c2nc(-c3ccncc3)no2)cc1,-,-,-,.,-,-,.,.,.,.
CCOC(=O)c1ccc(NC(=S)NCCc2ccccc2)cc1,46.0,11.1,-,-,-,-,-,-,21.3,10.6
COc1cc(C(O)c2nc(-c3ccc4ccccc4c3)cs2)ccc1F (stereo not drawn),49.3,23.1,-,.,-,.,-,-,21.8,14.7
O=c1c(-c2ccccc2)n[nH]c2ccccc12,-,-,-,-,-,-,.,.,.,.
O=C(CSc1nnc(SCc2cccc3ccccc23)s1)Nc1ccc(S(=O)(=O)Nc2nccs2)cc1,35.1,10.8,-,.,.,.,-,-,25.7,11.4
Cc1[nH]n(-c2ccccc2)c(=O)c1C(C[N+](=O)[O-])c1ccc(Br)cc1 (stereo not drawn),-,-,-,-,-,-,.,.,.,.
COc1cc2c(cc1OC)CN1CCc3cc(OC)c(OC)cc3C1C2 (stereo not drawn),-,-,-,.,-,.,.,.,.,.
Nc1[nH]c(C(=O)c2ccccc2)c(-c2cccc(C(F)(F)F)c2)c1C(=O)NCCc1c[nH]c2ccccc12,23.6,9.0,-,.,.,.,-,-,27.4,14.5
COC(=O)c1cc(=O)n2c(-c3ccc(OC)cc3)csc2n1,-,-,-,-,-,-,.,.,.,.
CCCC1CCC2(CC1)CCC2OC(=S)Nc1ccc(Cl)cc1 (stereo not drawn),-,-,.,.,.,.,.,.,.,.
CC1=C(C(=O)N2CCOCC2)CC(CC(=O)NCCCN(C)C)C(=O)N1CCCN1CCCC1=O (stereo not drawn),-,-,-,.,-,.,.,.,.,.
FC(F)(F)c1cccc(NC(=S)NNC(=S)NCc2ccccc2)c1,20.2,11.6,-,-,-,-,-,-,31.4,19.3
CN(C)c1ccc(NC(=O)/C=C/c2ccccc2Cl)cc1,22.5,11.6,-,-,-,-,-,-,-,-
O=C(NCc1ccc(OC(F)(F)F)cc1)C1CC(c2ccc(C(F)(F)F)cc2)=NO1 (stereo not drawn),-,-,-,-,-,-,.,.,.,.
Cc1ccc(S(=O)(=O)N(CC(=O)Nc2ccc(Cl)c([N+](=O)[O-])c2)C2CCCCC2)cc1,25.5,13.8,-,-,-,-,-,-,25.2,13.9
COc1ccc(C=C(c2nc3ccccc3s2)c2nc3ccccc3s2)cc1O,20.1,8.6,-,-,-,-,-,-,24.6,13.9
Cc1ccccc1CSCC(=O)NCc1ccco1,-,-,-,-,-,-,.,.,.,.
FC(F)(F)c1cccc(NC(=S)NCc2ccccn2)c1,-,-,-,-,-,-,.,.,.,.
Cc1cccc(NC(=O)C2C(c3ccccc3)C2(Cl)Cl)c1 (stereo not drawn),21.3,11.4,-,-,-,-,-,-,24.4,14.0
SMILES,ADAM10 inh,ADAM17 inh,KLK7 zymogen act,NR2E3 ag-1,NR2E3 ag-2,JMJD2C inh,ADAM10 confirm,ADAM17 ctr,ADAM10 ctr,ADAM17 confirm
CC(=O)C1CCC2C3C=CC4=CC(=O)CCC4(C)C3CCC12C (stereo not drawn),-,-,-,.,-,.,.,.,.,.
C=CCC[C@H](Cc1ccc(F)cc1)C(=O)OC[C@H](Cc1c[nH]c2ccccc12)NC(=O)[C@@H](CC=C)CC(=O)N[C@H](CO)Cc1ccccc1,29.9,11.8,-,.,-,-,-,-,37.8,22.0
CC(NCc1ccco1)C(=O)N1CCN(c2cccc(C(F)(F)F)c2)CC1 (stereo not drawn),-,-,-,.,.,.,.,.,.,.
CC(C)(C)S(=O)N1Cc2cc(C(=O)NCc3ccc4c(c3)OCO4)nc(-c3cccc(-c4ccccc4)c3)c2[C@@H]1CCO (stereo partly drawn),26.0,9.2,-,.,-,.,-,-,-,9.3
Cc1c(C(=O)NCCC2=CCCCC2)oc2ccc(S(=O)(=O)N3CCC4(CC3)OCCO4)cc12,21.6,8.9,-,-,-,-,-,-,-,10.3
O/N=C/c1cc(Br)ccc1OCc1ccccc1F,20.6,9.1,-,-,-,-,-,-,29.9,16.8
COc1ccccc1NC(=O)c1c(Nc2ccccc2C)sc(C(=O)Nc2cccc(Cl)c2)c1N,21.1,10.3,-,-,-,-,28.3,-,-,14.4
CN1C(C(=O)Nc2ccc(OC(F)(F)F)cc2)=CC(c2cccs2)=NS1(=O)=O,25.6,13.3,-,-,-,-,-,-,22.3,16.3
Cc1ccc(C2N(C)c3ccccc3-c3nc4ccccc4n32)o1 (stereo not drawn),-,-,-,-,-,-,.,.,.,.
COc1cc(/C=N\Nc2cc(=O)n(C)c(=O)n2C)ccc1O,-,-,-,-,-,-,.,.,.,.
OC(c1ccccc1)c1nc(-c2csc3ccccc23)cs1 (stereo not drawn),33.1,16.4,-,.,-,.,-,-,29.8,15.9

# Assay outcomes: PubChem, several laboratories
